Assay results from ChEMBL document CHEMBL1781879, “Synthesis and biological characterization of arylomycin B antibiotics” (2011).
≈ marks a conversion by molar mass, not a printed value.

Legend:
Brevibacillus brevis = assay: Antibacterial activity against 1 x 10^6 CFU/mL Brevibacillus brevis ATCC 8246 in cation-adjusted Mueller Hinton 2 broth after 24 hrs by CLSI broth microdilution method; format: functional; conditions: ATCC 8246, 24 h
In short: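 Brevibacillus brevis: 10⁶ cfu inoculated into 1 ml cultures in cation-adjusted Mueller Hinton II broth with compound and 1% DMSO final. Parallel tubes used 0.8% nutrient broth with 0.5% NaCl or without NaCl. Cultures shaken at 28 °C for 24 h. MIC was the lowest concentration inhibiting visible growth.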

[1] = system: Corynebacterium glutamicum; assay: Antibacterial activity against 1 x 10^7 CFU/mL Corynebacterium glutamicum ATCC 44475 in cation-adjusted Mueller Hinton 2 broth after 24 hrs by CLSI broth microdilution method; format: functional; conditions: ATCC 44475, 24 h
In short: (§1)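 CLSI broth microdilution in cation-adjusted Mueller Hinton II broth. Inoculum made by suspending organisms grown on solid media in the same broth and diluting to 1×10^7 CFU/ml; 5 μl added to 100 μl medium containing graded compound concentrations. MIC is the lowest concentration preventing visible growth, from at least three independent experiments.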

Pseudomonas aeruginosa = assay: Antibacterial activity against 1 x 10^7 CFU/mL Pseudomonas aeruginosa PAO1 PAS2008 harboring LepB P84L mutant in cation-adjusted Mueller Hinton 2 broth after 24 hrs by CLSI broth microdilution method; format: functional; conditions: PAO1 PAS2008, 24 h; in short: as §1
Streptococcus pneumoniae = assay: Antibacterial activity against 1 x 10^7 CFU/mL Streptococcus pneumoniae R800 in Todd Hewitt broth after 24 hrs by CLSI broth microdilution method; format: functional; conditions: R800, 24 h
In short: (§2)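 CLSI broth microdilution. Bacteria from solid media were suspended in the test broth at 1×10^7 cfu/ml, and 5 μl was added to 100 μl medium containing compound. Media were cation-adjusted Mueller Hinton II (R. opacus, S. epidermidis), Todd Hewitt (S. pyogenes, S. pneumoniae) and Trypticase Soy Yeast broth (L. lactis). MIC was the lowest concentration inhibiting visible growth, from at least three independent experiments.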

Streptococcus pyogenes = assay: Antibacterial activity against 1 x 10^7 CFU/mL Streptococcus pyogenes M1-5448 in Todd Hewitt broth after 24 hrs by CLSI broth microdilution method; format: functional; conditions: M1-5448, 24 h; in short: as §2
Rhodococcus opacus = assay: Antibacterial activity against 1 x 10^7 CFU/mL Rhodococcus opacus DSM 1069 in cation-adjusted Mueller Hinton 2 broth after 24 hrs by CLSI broth microdilution method; format: functional; conditions: DSM 1069, 24 h; in short: as §2
Streptococcus agalactiae = assay: Antibacterial activity against 1 x 10^7 CFU/mL Streptococcus agalactiae COH1 after 24 hrs by CLSI broth microdilution method; format: functional; conditions: COH1, 24 h
In short: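 Streptococcus agalactiae tested by CLSI broth microdilution in both cation-adjusted Mueller Hinton II and Todd Hewitt broth. Inoculum was a suspension from solid media at 1×10^7 cfu/ml, with 5 μl added to 100 μl medium containing compound. MIC was the lowest concentration inhibiting visible growth, from at least three independent experiments.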

[2] = Antibacterial activity against 1 x 10^7 CFU/mL Staphylococcus epidermidis RP62A PAS9002 harboring Sps1B-S31P mutant in cation-adjusted Mueller Hinton 2 broth after 24 hrs by CLSI broth microdilution method; format: functional; conditions: PAS9002, 24 h; in short: as §1
[3] = system: Staphylococcus epidermidis; assay: Antibacterial activity against 1 x 10^7 CFU/mL wild-type Staphylococcus epidermidis RP62A in cation-adjusted Mueller Hinton 2 broth after 24 hrs by CLSI broth microdilution method; format: functional; in short: as §2
[4] = Antibacterial activity against 1 x 10^7 CFU/mL Staphylococcus aureus NCTC 8325 PAS8001 harboring SpsB P29S mutant in cation-adjusted Mueller Hinton 2 broth after 24 hrs by CLSI broth microdilution method; format: functional, Staphylococcus aureus subsp. aureus NCTC 8325; conditions: PAS8001, 24 h; in short: as §1
Lactococcus lactis = assay: Antibacterial activity against 1 x 10^7 CFU/mL Lactococcus lactis ATCC 19257 in trypticase soy yeast broth after 24 hrs by CLSI broth microdilution method; format: functional; conditions: ATCC 19257, 24 h; in short: as §2
Prescottella equi = assay: Antibacterial activity against 1 x 10^7 CFU/mL Rhodococcus equi ATCC 6939 in cation-adjusted Mueller Hinton 2 broth after 24 hrs by CLSI broth microdilution method; format: functional; conditions: Rhodococcus (subgen. Prescottella) equi, ATCC 6939, 24 h; in short: as §1
[5] = Antibacterial activity against 1 x 10^7 CFU/mL Escherichia coli MG1655 PAS0260 harboring LepB P84L mutant in cation-adjusted Mueller Hinton 2 broth after 24 hrs by CLSI broth microdilution method; format: functional, Escherichia coli str. K-12 substr. MG1655; conditions: PAS0260, 24 h; in short: as §1

Row | SMILES | MIC (Brevibacillus brevis) [µg/mL] | MIC [1] [µg/mL] | MIC (Pseudomonas aeruginosa) [µg/mL] | MIC (Streptococcus pneumoniae) [µg/mL] | MIC (Streptococcus pyogenes) [µg/mL] | MIC (Rhodococcus opacus) [µg/mL] | MIC (Streptococcus agalactiae) [µg/mL] | MIC [2] [µg/mL] | MIC [3] [µg/mL] | MIC [4] [µg/mL] | MIC (Lactococcus lactis) [µg/mL] | MIC (Prescottella equi) [µg/mL] | MIC [5] [µg/mL]
1 | CCCCCCCCCCCCCCCC(=O)N(C)[C@H](CO)C(=O)N[C@H](C)C(=O)NCC(=O)N(C)[C@@H]1C(=O)N[C@@H](C)C(=O)N[C@H](C(=O)O)Cc2ccc(O)c(c2)-c2cc1ccc2O [ARYLOMYCIN C16] | > 64 | 2 (≈ 2.27 µM) | 4 (≈ 4.54 µM) | 8 (≈ 9.08 µM) | 8 (≈ 9.08 µM) | 1 (≈ 1.13 µM) | > 128 | 8 (≈ 9.08 µM) | 0.25 (≈ 0.284 µM) | 4 (≈ 4.54 µM) | 16 (≈ 18.2 µM) | 16 (≈ 18.2 µM) | 2 (≈ 2.27 µM)
2 | CCCCCCCCCCCCCCCC(=O)N(C)[C@H](CO)C(=O)N[C@H](C)C(=O)NCC(=O)N(C)[C@@H]1C(=O)N[C@@H](C)C(=O)N[C@H](C(=O)O)Cc2cc(N)c(O)c(c2)-c2cc1ccc2O | > 64 |  | 32 (≈ 35.7 µM) |  |  |  |  |  | 8 (≈ 8.93 µM) | 64 (≈ 71.4 µM) |  |  | 16 (≈ 17.9 µM)
3 | CCCCCCCCCCCCCCCC(=O)N(C)[C@H](CO)C(=O)N[C@H](C)C(=O)NCC(=O)N(C)[C@@H]1C(=O)N[C@@H](C)C(=O)N[C@H](C(=O)O)Cc2cc(c(O)c([N+](=O)[O-])c2)-c2cc1ccc2O | > 64 | 2 (≈ 2.16 µM) | 4 (≈ 4.32 µM) | 16 (≈ 17.3 µM) | 4 (≈ 4.32 µM) | 4 (≈ 4.32 µM) | 8 (≈ 8.64 µM) | 8 (≈ 8.64 µM) | 0.25 (≈ 0.27 µM) | 4 (≈ 4.32 µM) | 32 (≈ 34.6 µM) | 32 (≈ 34.6 µM) | 2 (≈ 2.16 µM)
